Bioassay records deposited in PubChem BioAssay by several laboratories.
UBC13 polyUb = blocks human UBC13 polyubiquitin chain formation; P61088; TR-FRET; inhibition, % at 20 µM; 0.47% of 330,000 active; in the data active = inhibition above about 45%, passing the limit was not always enough; inconclusive = no clear call, values can overlap the other calls
PHOSPHO1 block = PHOSPHO1 (human) inhibition. recombinant PHOSPHO1, absorbance phosphatase assay. inhibition, % at 13.3 µM. Q8TCT1. 1.1% of 290,000 active; in the data active = inhibition above about 60%
proCasp3 act = activators of human procaspase-3. recombinant procaspase-3 D3A, Ac-DEVD-pNA absorbance 405 nm. 0.11% of 330,000 active. AID 463141. activation, % at 8.5 µM;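 active = activation above the mean of all tested compounds plus 3 SD, cut at about 21% in these data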;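 note: 0% = DMSO alone and 100% = DMSO wells spiked with extra 5 µM PC-3 D3A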
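Test system: Procaspase-3 D3A mutant; medium: Zinc-free HEPES/NaCl buffer with 0.01% Triton X-100 at pH 7.4; reagent: DEVD-pNA substrate; doses: one concentration, 8.5 µM nominal, 0.8% DMSO; times: 1 h preincubation plus 2 h reaction at 25 °C; signal: Epi-absorbance at 405 nm of released p-nitroaniline, 0 and 120 min; replicates: singlicate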
IDE cell inh = cellular human IDE inhibition. HEK cells, FAbetaB cleavage, fluorescence polarization. inhibition, % at 5.59 µM. 0.41% of 320,000 active. AID 434962;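 active = percent inhibition above the average of all tested compounds plus 3 SD, set per screening campaign, cut at about 16% in these data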;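 note: IDE supplied by intact live HEK cells; FP after avidin binding of uncleaved biotin substrate so inhibition keeps polarization high; 0% = DMSO wells and 100% = 60 µM reference IDE inhibitor Ii1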
Target sequence (P14735 whole entry, looked up): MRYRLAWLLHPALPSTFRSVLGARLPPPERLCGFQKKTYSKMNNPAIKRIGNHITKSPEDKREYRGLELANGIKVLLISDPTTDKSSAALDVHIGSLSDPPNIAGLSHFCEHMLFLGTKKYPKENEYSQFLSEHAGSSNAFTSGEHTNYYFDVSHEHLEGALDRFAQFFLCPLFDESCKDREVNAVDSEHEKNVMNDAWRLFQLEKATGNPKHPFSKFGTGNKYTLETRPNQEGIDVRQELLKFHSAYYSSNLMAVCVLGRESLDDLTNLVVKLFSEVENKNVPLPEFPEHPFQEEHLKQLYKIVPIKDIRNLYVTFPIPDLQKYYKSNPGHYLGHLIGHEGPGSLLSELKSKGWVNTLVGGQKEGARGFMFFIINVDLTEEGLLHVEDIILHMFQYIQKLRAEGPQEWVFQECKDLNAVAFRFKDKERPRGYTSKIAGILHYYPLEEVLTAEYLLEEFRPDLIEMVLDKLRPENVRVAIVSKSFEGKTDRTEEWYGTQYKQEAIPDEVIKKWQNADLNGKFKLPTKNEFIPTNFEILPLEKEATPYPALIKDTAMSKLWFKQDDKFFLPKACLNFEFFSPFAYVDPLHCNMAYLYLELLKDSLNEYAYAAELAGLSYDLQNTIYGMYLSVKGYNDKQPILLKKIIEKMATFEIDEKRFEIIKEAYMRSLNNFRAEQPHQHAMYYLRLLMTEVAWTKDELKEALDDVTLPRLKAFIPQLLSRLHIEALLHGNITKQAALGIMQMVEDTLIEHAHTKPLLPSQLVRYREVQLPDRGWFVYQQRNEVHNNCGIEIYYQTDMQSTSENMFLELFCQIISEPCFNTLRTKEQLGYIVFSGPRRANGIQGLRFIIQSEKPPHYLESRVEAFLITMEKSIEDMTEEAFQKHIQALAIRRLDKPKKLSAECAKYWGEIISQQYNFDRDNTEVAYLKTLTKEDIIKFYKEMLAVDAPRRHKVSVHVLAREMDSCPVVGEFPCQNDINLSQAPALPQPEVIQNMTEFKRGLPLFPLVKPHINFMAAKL
IDE cell activ = IDE (human) activation, cell-based; P14735; HEK cells, FAbeta-B cleavage, fluorescence polarization; 0% vehicle, 100% cell-free pure enzyme wells; activation, % at 5.96 µM; 0.073% of 340,000 active;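 active = activation above the mean of all tested compounds plus 3 SD, set per screening campaign, cut at about 17% in these data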
procasp7 counter = counter-screen: procaspase-7 (human) activation; activation, % at 8.5 µM; P55210; recombinant procaspase-7, Ac-DEVD-pNA absorbance 405 nm; D23A/D198A/D206A triple mutant, cannot self-cleave; scale: DMSO 0, 5 µM enzyme 100; AID 463210; 0.093% of 330,000 active;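 active = percent activation above the screen-wide mean plus 3 SD, cut at about 25% in these data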
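System: Procaspase-7 triple mutant (PC-7 D3A); measure: % activation from two-timepoint absorbance difference, scaled to controls; times: 1 h compound preincubation, 2 h substrate cleavage, 25 °C; also added: Ac-DEVD-pNA substrate, 400 µM as added; measured by: Epi-absorbance of released pNA at 405 nm, two timepoints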
Casp3 UBC13 ctr = caspase-3 inhibition (UBC13 counter-screen); 4% of 1,400 active; AID 488856; shares compounds with UBC13 polyUb; inhibition, % at 20 µM; Recombinant caspase-3, Caspase-Glo 3/7 luminescence, 60 min;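 active = mean inhibition across replicates above about 26%, limit read from the data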;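 note: plate controls were DMSO with caspase-3 for no effect and DMSO wells lacking enzyme for full effect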
UBC13 confirm = confirmation of human UBC13 polyubiquitin inhibitors. UBC13 polyubiquitination, TR-FRET, biochemical. shares compounds with UBC13 polyUb. 68% of 1,400 active. inhibition, % at 10 µM. AID 488859; in the data active = inhibition above about 45%; inconclusive = no clear call, values can overlap the other calls
An asterisk follows results filed as active. In the library only some 1.9% were active in any assay of this set; here they are far more common.

What do the screens show for `O=C(NNC(=S)NC(=O)c1ccccc1[N+](=O)[O-])c1ccccc1Cl`?
UBC13 polyUb: 48*; PHOSPHO1 block: -10; proCasp3 act: 5; IDE cell inh: -8; IDE cell activ: 2; procasp7 counter: -7; Casp3 UBC13 ctr: 6; UBC13 confirm: 13

How did Cc1ccc(-n2c(N)c(C(=O)N3CCN(C)CC3)sc2=S)cc1 do in these assays?
UBC13 polyUb: 3; PHOSPHO1 block: 38; proCasp3 act: -27; IDE cell inh: 7; IDE cell activ: -6; procasp7 counter: -17

Results for CC(C)C(=O)Nc1ccc2nn(-c3ccccc3)nc2c1 ?
UBC13 polyUb: 48*; PHOSPHO1 block: 35; proCasp3 act: 6; IDE cell inh: -3; IDE cell activ: 5; procasp7 counter: 2; Casp3 UBC13 ctr: 49*; UBC13 confirm: 32

What do the screens show for `O=C(COc1cccc(Cl)c1)Nc1nc(-c2ccc(S(=O)(=O)N3CCOCC3)cc2)cs1`?
PHOSPHO1 block: -7; IDE cell activ: -16

How did Cc1cc(CN2CCCC(C(=O)Nc3ccc(-c4nc5ccccc5[nH]4)cc3)C2)n[nH]1 (stereo unspecified) do in these assays?
UBC13 polyUb: 0; PHOSPHO1 block: 26; proCasp3 act: 1; IDE cell inh: 0; IDE cell activ: -6; procasp7 counter: -3

Results for CC(=O)Oc1ccc(C(=O)NC(C)CCc2ccccc2)cc1 (stereo unspecified) ?
UBC13 polyUb: 0; PHOSPHO1 block: 14; proCasp3 act: -6; IDE cell inh: -4; IDE cell activ: 5; procasp7 counter: 3

What do the screens show for `COc1cc(OC)c2c(-c3ccccc3)cc(=O)oc2c1C(CCN1CCCCC1)c1ccc(N(C)C)cc1` (stereo unspecified)?
UBC13 polyUb: 51*; PHOSPHO1 block: 22; proCasp3 act: 1; IDE cell inh: -4; IDE cell activ: 0; procasp7 counter: 6; Casp3 UBC13 ctr: -1; UBC13 confirm: 18

How did CCC[C@@H](CN1CCC[C@H]1CN1C(N)=NC[C@H]1C(C)C)N1C[C@@H](Cc2ccccc2)N(CCCC2CCCC2)C1=N do in these assays?
UBC13 polyUb: 65*; proCasp3 act: -9; IDE cell inh: -1; IDE cell activ: 8; procasp7 counter: 15; Casp3 UBC13 ctr: -3; UBC13 confirm: 47*

Results for NCCNc1ccc(C(=O)N2c3ccccc3Sc3ccccc32)cc1[N+](=O)[O-] ?
UBC13 polyUb: 65*; PHOSPHO1 block: 36; proCasp3 act: 6; IDE cell inh: -3; IDE cell activ: 1; procasp7 counter: -2; Casp3 UBC13 ctr: -2; UBC13 confirm: 111*

What do the screens show for `CSc1ccc(S(=O)(=O)N2CCC(C(=O)Nc3ccc(C(N)=O)cc3)CC2)cc1`?
UBC13 polyUb: 1; PHOSPHO1 block: 12; proCasp3 act: -1; IDE cell inh: 0; IDE cell activ: 5; procasp7 counter: -4

What do the screens show for `COC(=O)c1c(NC(=O)c2nc3ccccc3s2)sc2c1CC(C)(C)NC2(C)C`?
UBC13 polyUb: 97*; PHOSPHO1 block: 8; proCasp3 act: -9; IDE cell inh: 3; IDE cell activ: 4; procasp7 counter: 2; Casp3 UBC13 ctr: -3; UBC13 confirm: 87*

How did COc1ccc(NS(=O)(=O)c2ccc(C)c(NC(=O)CN3C(=O)NC4(CCCC4)C3=O)c2)cc1 do in these assays?
UBC13 polyUb: 106*; proCasp3 act: 19; IDE cell inh: -3; IDE cell activ: 7; procasp7 counter: -1; Casp3 UBC13 ctr: 0; UBC13 confirm: 55*

What do the screens show for `C[C@@H](CN1C2=NC[C@H](Cc3ccccc3)N2C[C@H]1Cc1ccc(O)cc1)NC(=O)CCC1CCCCC1`?
UBC13 polyUb: 66*; PHOSPHO1 block: 5; proCasp3 act: -7; IDE cell inh: 4; IDE cell activ: -8; procasp7 counter: 4; Casp3 UBC13 ctr: 0; UBC13 confirm: 41

Results for CC1(C)CC(=O)C2=C(C1)NC1=C(C(=O)c3ccccc31)C2c1ccc(Cl)cc1 (stereo unspecified) ?
UBC13 polyUb: 50*; PHOSPHO1 block: -44; proCasp3 act: 8; IDE cell inh: -5; IDE cell activ: 11; procasp7 counter: 3; Casp3 UBC13 ctr: -4; UBC13 confirm: 56*

What do the screens show for `CC(=O)NCC(=O)N1CCCC(C(=O)c2ccc(-c3ccccc3)c(F)c2)C1` (stereo unspecified)?
UBC13 polyUb: -15; PHOSPHO1 block: -16; proCasp3 act: 2; IDE cell inh: 6; IDE cell activ: 3; procasp7 counter: 4

What do the screens show for `COCCn1c(C)cc(C2=NNC(=Nc3ccc(OC)cc3)SC2)c1C`?
UBC13 polyUb: -8; PHOSPHO1 block: -55; proCasp3 act: -1; IDE cell inh: 0; IDE cell activ: 2; procasp7 counter: -11

How did O=C(CN1C(=O)NC2(CCCC2)C1=O)N1CCN(c2ccc(C(F)(F)F)cc2[N+](=O)[O-])CC1 do in these assays?
IDE cell activ: 7

Results for O=S(=O)(Nc1nc2ccccc2[nH]1)c1ccc(Cl)cc1 ?
UBC13 polyUb: 52*; PHOSPHO1 block: 35; proCasp3 act: 8; IDE cell inh: -1; IDE cell activ: -3; procasp7 counter: 1; Casp3 UBC13 ctr: -2; UBC13 confirm: 49*

Results for CCc1ccc(-c2cc3c(=O)n(CC(=O)NCCCN4CCC(Cc5ccccc5)CC4)nc(C)n3n2)cc1 ?
UBC13 polyUb: 60*; PHOSPHO1 block: 32; proCasp3 act: 0; IDE cell inh: 0; IDE cell activ: 6; procasp7 counter: 12; Casp3 UBC13 ctr: 1; UBC13 confirm: 86*

Results for Cc1nc(N)sc1C(=O)OCC(C)C ?
UBC13 polyUb: 56*; PHOSPHO1 block: 4; proCasp3 act: 6; IDE cell inh: 0; IDE cell activ: 4; procasp7 counter: -1; Casp3 UBC13 ctr: -5; UBC13 confirm: 42
